For eight molecules, Stability, IC50 and inhibition results are on record in ChEMBL document CHEMBL3739368, “Versixanthones A-F, Cytotoxic Xanthone-Chromanone Dimers from the Marine-Derived Fungus Aspergillus versicolor HDN1009” (J Nat Prod, 2015).

Data set [1] can be described thus: Chemical stability of the compound in deuterated DMSO by NMR spectroscopic analysis. Format: physicochemical.
For data set [2], the system named is K562. The data set is described as follows: Cytotoxicity against human K562 cells after 72 hrs by MTT assay. As to conditions: K562, 72 h. Format: functional, cell-based.
The nature of data set [3]: Cytotoxicity against human HCT116 cells after 72 hrs by MTT assay. The class given is functional, cell-based. Particulars: HCT-116, 72 h.
Data set [4] is described as follows: Cytotoxicity against human HL60 cells after 72 hrs by MTT assay. Format: functional, cell-based. As to conditions: HL-60, 72 h.
Data set [5] concerns NCI-H1975. The data set is described as follows: Cytotoxicity against human NCI-H1975 cells after 72 hrs by MTT assay. The class given is functional, cell-based. Particulars: NCI-H1975, 72 h.
In data set [6] the test system is A549. Description: Cytotoxicity against human A549 cells after 72 hrs by MTT assay. Format: functional, cell-based. As to conditions: A549, 72 h.
The nature of data set [7]: Cytotoxicity against human HO8910 cells after 72 hrs by MTT assay. Format: functional, cell-based. As to conditions: HO-8910, 72 h.
Data set [8] in a line: Cytotoxicity against human MGC803 cells after 72 hrs by MTT assay. The class given is functional, cell-based. Particulars: MGC-803, 72 h.
Data set [9] addresses T1, DNA topoisomerase 1 (Homo sapiens) (UniProt P11387).
T1 sequence (whole entry): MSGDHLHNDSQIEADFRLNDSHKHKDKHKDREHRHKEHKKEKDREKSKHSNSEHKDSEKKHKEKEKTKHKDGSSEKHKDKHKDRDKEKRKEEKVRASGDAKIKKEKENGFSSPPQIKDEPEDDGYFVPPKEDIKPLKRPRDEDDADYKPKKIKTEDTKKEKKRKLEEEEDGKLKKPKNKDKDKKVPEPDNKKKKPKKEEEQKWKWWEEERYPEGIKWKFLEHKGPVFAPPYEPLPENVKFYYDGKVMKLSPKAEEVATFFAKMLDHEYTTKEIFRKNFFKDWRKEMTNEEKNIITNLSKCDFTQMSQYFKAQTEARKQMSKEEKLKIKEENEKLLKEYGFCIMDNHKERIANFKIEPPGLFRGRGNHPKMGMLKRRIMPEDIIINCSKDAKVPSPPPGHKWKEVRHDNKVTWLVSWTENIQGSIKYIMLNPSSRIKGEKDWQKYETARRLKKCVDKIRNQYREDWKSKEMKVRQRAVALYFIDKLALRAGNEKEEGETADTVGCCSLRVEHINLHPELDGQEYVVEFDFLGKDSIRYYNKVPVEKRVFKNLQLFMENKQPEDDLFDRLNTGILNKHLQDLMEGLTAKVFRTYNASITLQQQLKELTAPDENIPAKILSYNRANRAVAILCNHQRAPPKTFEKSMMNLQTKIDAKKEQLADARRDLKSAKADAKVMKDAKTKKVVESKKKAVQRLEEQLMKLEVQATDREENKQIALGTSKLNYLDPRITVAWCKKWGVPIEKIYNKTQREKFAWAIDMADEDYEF
The data set is described as follows: Inhibition of topoisomerase 1 (unknown origin) assessed as decrease in PBR322 DNA relaxation at 5 to 40 uM after 30 mins by ethidium bromide staining-based agarose gel electrophoresis. Summed up: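 Supercoiled pBR322 plasmid DNA served as substrate. Samples were resolved on 1% agarose gels and stained with ethidium bromide. Supercoiled and relaxed DNA bands were marked on the gel.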

Where a name gives a salt, the structure may show the parent alone. Active and inactive are the calls of the source. The calls are words filed in the database; no cut-off is given here. Some results are limits rather than exact numbers.

Take `COC(=O)[C@@]12Oc3ccc(-c4ccc(O)c5c4O[C@](C(=O)OC)([C@@H]4OC(=O)C[C@@H]4C)CC5=O)c(O)c3C(=O)C1=C(O)C[C@H](C)[C@H]2O`: the Stability result in data set [1] is reported as “Unstable”. The IC50 was 18.2 µM in data set [2]; above 50 µM in [3]; 7.8 µM in data set [4]; 25.6 µM in [5]; above 50 µM in data set [6]; above 50 µM in [7].
Consider `COC(=O)[C@@]12Oc3ccc(-c4ccc5c(c4O)C(=O)C[C@@](C(=O)OC)([C@@H]4OC(=O)C[C@@H]4C)O5)c(O)c3C(=O)C1=C(O)C[C@H](C)[C@H]2O`, for which the Stability result in data set [1] is reported as “Unstable”. In addition, the half-maximal inhibitory concentration (IC50) in [2] is 9.1 µM; in data set [3], 6.1 µM; in data set [8], 9.8 µM; in [4], 3.1 µM; in data set [5] it was above 50 µM; in data set [6], 12.7 µM. In data set [7], this molecule displayed a half-maximal inhibitory concentration (IC50) of 13.9 µM.
`COC(=O)[C@@]12Oc3c(-c4ccc5c(c4O)C(=O)C[C@@](C(=O)OC)([C@@H]4OC(=O)C[C@@H]4C)O5)ccc(O)c3C(=O)C1=C(O)C[C@H](C)[C@H]2O`: in data set [1], the Stability entry was “Unstable”. Further, the IC50 in [2] is 7.1 µM; in data set [8], above 50 µM; in data set [4], 2.6 µM; in data set [5] it was 11.2 µM; in data set [6], above 50 µM; in data set [7] it was 10.1 µM.
With `COC(=O)C[C@H](C)[C@@H](O)[C@]1(C(=O)OC)CC(=O)c2c(ccc(-c3ccc4c(c3O)C(=O)C3=C(O)C[C@H](C)[C@@H](O)[C@]3(C(=O)OC)O4)c2O)O1`, the Stability result in data set [1] is on record as “Unstable”. In addition, the half-inhibitory concentration (IC50) turned out to be 6.7 µM in [2]; 0.7 µM in [3]; 2.7 µM in [4]; 10.6 µM in data set [6]; 20.8 µM in [7].
In the case of `COC(=O)[C@@]12Oc3c(-c4ccc(O)c5c4O[C@](C(=O)OC)([C@@H]4OC(=O)C[C@@H]4C)CC5=O)ccc(O)c3C(=O)C1=C(O)C[C@H](C)[C@H]2O`, the Stability result in data set [1] was “Unstable”. Further, the IC50 in [8] is 21.6 µM; in data set [4], 9.9 µM; in [5], above 50 µM; in [6], above 50 µM; in data set [7], above 50 µM.
With `COC(=O)C[C@H](C)[C@@H](O)[C@]1(C(=O)OC)CC(=O)c2c(ccc(-c3ccc(O)c4c3O[C@]3(C(=O)OC)C(=C(O)C[C@H](C)[C@H]3O)C4=O)c2O)O1`, the inhibition entry in [9] is “Active”. Also, the Stability entry in data set [1] is recorded as “Unstable”. Also, the IC50 in data set [2] was 11.1 µM; in data set [8] it was 2.2 µM; in data set [4], 1.6 µM; in data set [5] it was 2.7 µM; in [7], 2 µM.
Take `COC(=O)[C@@]12Oc3ccc(-c4ccc5c(c4O)C(=O)C4=C(O)C[C@H](C)[C@@H](O)[C@]4(C(=O)OC)O5)c(O)c3C(=O)C1=C(O)C[C@H](C)[C@H]2O`: the IC50 worked out at 2 µM in data set [2]; 0.9 µM in data set [3]; 1.5 µM in data set [8]; 1 µM in data set [4]; 2.1 µM in data set [6]; 1.5 µM in [7].
Regarding `COc1cccc2c1C(=O)c1c(O)c3c(c(O)c1C2=O)C[C@@](O)(C(=O)CO)C[C@@H]3O[C@H]1C[C@H](N)[C@H](O)[C@H](C)O1` [DOXORUBICIN HYDROCHLORIDE], the IC50 in [3] was found to be 0.2 µM; in data set [8] it was 0.2 µM; in data set [5], 0.8 µM.
